Bioassay records from PubChem BioAssay.
SIAE inh: blocks human sialic acid acetylesterase; Q9HAT2; SIAE FP-Rh probe binding, fluorescence polarization; inhibition, % at 9.66 µM; 0.69% of 370,000 active;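 active means inhibition above a cutoff: mean of compounds within the control limits plus 3 SD of those, cut at about 17% in these data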;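 further: 0% = plate median of compound wells and 100% = probe without SIAE protein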
mABHD4 FP: ABHD4 (mouse) inhibition, primary FP screen. Q8VD66. purified mABHD4, FP-Rh probe fluorescence polarization. inhibition, % at 8.92 µM. 0.54% of 370,000 active. AID 720543;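 active means inhibition exceeding the mean over every tested compound plus 3 SD, cut at about 30% in these data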;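 further: 0% = plate median of compound wells and 100% = S159A mutant with DMSO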
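Assay system: mABHD4 protein; medium: HEPES pH 7.0, NaCl, Pluronic buffer; dosing: 8.92 µM, single dose; schedule: 45 min + 60 min at 25 °C; signal: FP readout, ex 525 nm / em 598 nm; read-out: normalized percent inhibition of probe labeling; repeats: single replicate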
PRMT1 inh: inhibitors of human PRMT1. Q99873. recombinant PRMT1, activity-based probe fluorescence polarization. 1.3% of 370,000 active. inhibition, % at 2.79 µM;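 active means inhibition above about 21% made by adding two undisclosed values, limit read from the data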
HTRA1 inh: blocks human HTRA1 serine peptidase; inhibition, % at 5.96 µM; recombinant HTRA1, FP-rhodamine activity-based probe, fluorescence polarization; 0.5% of 340,000 active; AID 504803; in the data active means inhibition above about 36%;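 further: 0% = enzyme with DMSO and 100% = wells lacking enzyme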
Target sequence (Q92743 whole entry, looked up): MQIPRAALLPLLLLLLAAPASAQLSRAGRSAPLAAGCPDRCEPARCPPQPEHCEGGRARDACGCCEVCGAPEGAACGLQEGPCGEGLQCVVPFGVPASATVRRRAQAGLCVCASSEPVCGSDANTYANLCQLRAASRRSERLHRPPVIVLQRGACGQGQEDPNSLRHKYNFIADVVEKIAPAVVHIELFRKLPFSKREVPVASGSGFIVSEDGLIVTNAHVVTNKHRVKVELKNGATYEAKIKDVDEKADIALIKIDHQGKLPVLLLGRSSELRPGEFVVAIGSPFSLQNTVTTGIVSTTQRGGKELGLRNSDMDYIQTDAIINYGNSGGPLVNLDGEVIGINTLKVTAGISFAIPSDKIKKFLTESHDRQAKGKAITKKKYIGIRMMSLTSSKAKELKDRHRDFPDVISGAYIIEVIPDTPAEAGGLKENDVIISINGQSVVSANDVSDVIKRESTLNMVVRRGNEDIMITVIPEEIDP
TCR-CD3 inh: blocks the human TCR-CD3 interaction; inhibition, % at 9.4 µM; 0.37% of 360,000 active; TAMRA-labeled TCR probe fluorescence, biochemical; in the data active means inhibition above about 19%;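 further: recombinant mutant TCR 2C K166C tagged with TAMRA read by polarization; 0% = receptor in buffer alone and 100% = receptor with positive control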
The depositor's hits bear a star; . = no result shown. Hits are enriched below; roughly 2.6% of the tested compounds scored in any of these assays.

SMILES	SIAE inh	mABHD4 FP	PRMT1 inh	HTRA1 inh	TCR-CD3 inh
Cc1ccccc1CN1CCCCC(NC(=O)C2CCCCC2)C1=O (stereo not given)	12.1	4.1	-0.1	.	.
S=c1[nH]nc(Nc2ccccc2Cl)s1	-5.5	-3.5	23.4*	5.5	1.2
CN1CCN(C(c2ccc(C(F)(F)F)cc2)c2ccc3cccnc3c2O)CC1 (stereo not given)	3.2	5.7	6.3	.	4.0
Cc1ccc(NC(=O)CN2C(=O)N/C(=C/c3cc(C)n(-c4cccc(C(=O)O)c4)c3C)C2=O)cc1	-4.6	5.0	25.1*	-19.2	4.8
O=C(NC1CCCCN(Cc2cccc(Cl)c2)C1=O)c1cccc(C(F)(F)F)c1 (stereo not given)	-1.3	2.8	-1.4	.	.
CSC1=N/C(=C\c2ccc(Br)o2)C(=O)S1	2.4	11.5	24.6*	-1.1	5.7
N=C(N)SCP(=O)(c1ccccc1)c1ccccc1	-2.3	5.9	67.8*	-4.7	-3.7
COC(=O)CCC/C=C1/SCC(NC(=O)c2ccccc2)C1=O (stereo not given)	-9.2	1.8	25.6*	1.3	1.1
CCOC(=O)[C@@]12CCC3=C1N(CCC3)C(=O)[C@H](CC(=O)NCC13CC4CC(CC(C4)C1)C3)C2	-1.6	4.6	-1.9	.	.
CCOc1ccccc1C(O)C1=CC(=O)c2ccccc2C1=O (stereo not given)	14.8	42.8*	6.0	17.2	12.9
Cc1ccc2c(c1)C(CS(=O)(=O)NCCc1ccccc1)NC2 (stereo not given)	-2.8	-2.8	3.6	.	.
COC(=O)[C@]12C[C@H](CC(=O)NCCCN3CCCC3=O)C(=O)N(Cc3ccco3)C1=C[C@H](C1CCCC1)O[C@@H]2C	-0.6	3.1	2.6	.	.
N#CC1=C(N)Oc2c(ccc3cccnc23)C1c1cccnc1 (stereo not given)	4.9	-5.1	-1.1	14.4	4.2
COc1ccccc1-n1ccnc(SCC(=O)NCCc2ccccc2)c1=O	5.0	-3.0	22.5*	-2.9	-5.5
O=C(OCc1ccccc1)[C@H](Cc1ccccc1)NC(=O)[C@@H]1CC=C[C@@H]2CCN(C3CCCCC3)C(=O)[C@@H]21	-9.0	9.5	-0.3	.	.
CCN(CC(=O)NCc1cccs1)C(=O)c1ccc(-c2ccc(F)cc2)o1	-1.5	4.2	24.1*	-7.2	-7.3
Cc1cc(C)c2nc(N3CCCN(C(=O)c4ccco4)CC3)c(C#N)cc2c1	-2.1	1.8	22.3*	-23.8	-0.5
CCCCn1c(N)c(N(CCC(C)C)C(=O)c2cc(Cl)nc3ccccc23)c(=O)[nH]c1=O	-4.9	-1.1	-3.9	1.4	-0.2
COC(=O)C1CN(Cc2ccccc2)CCS(=O)(=O)N1Cc1cn(Cc2ccc(Cl)cc2)nn1 (stereo not given)	3.8	2.3	-1.1	.	.
COCCN=C1Sc2ccccc2[C@@H]2C[C@H]3[C@H](CON3C)CN12	6.6	6.6	24.2*	.	8.2
COc1ccc(C(=O)Nc2nc3ccccc3[nH]2)cc1OC	-2.3	3.9	1.4	2.1	3.1
O=C(NCC(c1ccccc1)c1ccccc1)[C@H](Cc1ccccc1)NC1(C(=O)NC2CCCCC2)CCC1	0.6	-0.9	-6.9	.	.
COc1ccc(Cn2c(C)nc3c(c2=O)c2nc4ccccc4nc2n3Cc2ccco2)cc1	-31.0	-5.7	39.6*	-35.0	-1.9
O=C(Nc1ccc2c(c1)Cc1ccccc1-2)NC1CCCCN(Cc2ccc(Cl)cc2)C1=O (stereo not given)	-2.8	-5.0	3.2	.	.
Cc1ccc(NC(=O)/C(=C\c2ccc([N+](=O)[O-])cc2)NC(=O)c2ccccc2)cc1	-15.8	-9.9	3.1	-6.8	-2.0
SMILES	SIAE inh	mABHD4 FP	PRMT1 inh	HTRA1 inh	TCR-CD3 inh
O=C(CSc1n[nH]c(-c2cccnc2)n1)Nc1ccc(Br)cc1	-3.2	-21.5	-4.1	5.9	-3.1
CC(=O)NN1C(=O)/C(=C/c2ccc(Br)o2)SC1=S	5.2	15.9	25.3*	-11.6	2.3
Cc1ccc(C(=O)c2coc3cc([N+](=O)[O-])c(O)c([N+](=O)[O-])c23)cc1	13.7	17.0	26.5*	18.7	0.1
CC1CC(C)CN(C(=O)c2nn(C)c3c2CSc2ccccc2-3)C1 (stereo not given)	4.6	1.6	2.0	-7.1	6.5
COCCCNc1oc(COc2ccc(Cl)cc2Cl)nc1C#N	17.2*	-7.0	-3.5	2.2	0.3
COc1ccc2[nH]c(C(=O)N/N=C/c3ccc(O)cc3O)cc2c1	24.8*	17.7	-1.7	25.8	7.1
CCOC(=O)c1c(CC(C)C)csc1NC(=O)COC(=O)c1cnc(C)cn1	4.4	8.8	-8.2	0.0	2.0
Cc1nc2ccc(C(=O)N3CCN(C(=O)C(Cl)Cl)CC3)cc2n1C1CCCC1	1.9	-1.7	3.0	.	.
CNc1n[nH]c(=S)s1	7.2	-3.4	6.8	5.8	-1.9
O=C(NCCc1ccc(F)cc1)c1ccc2c(c1)ncn2C1CCCCC1	-4.4	-3.4	-2.7	.	.
CCOC(=O)[C@@]12CN(C(=O)OC(C)(C)C)CC=C1N(Cc1ccc(OC)cc1)C(=O)[C@H]2CC(=O)NCc1ccccc1	4.0	9.3	-0.4	.	.
Oc1cc2c(cc1O)[C@@H](c1ccccc1)CNCC2	10.2	12.7	22.9*	10.0	-1.2
COc1ccc(Nc2ccc(C(N)=O)cc2[N+](=O)[O-])cc1	-2.2	1.2	-3.6	4.5	-4.9
COc1ccc(/C=C2/C(=O)N(c3ccccc3)N=C2C)cc1OC	13.9	0.5	-2.3	5.3	2.7
CC1Cc2cc(S(=O)(=O)NCc3ccccc3)ccc2N1C(=O)C1CCC1 (stereo not given)	-2.0	3.1	-2.8	-2.7	5.9
CC1CC(=O)c2c(cc3c(-c4c(O)cc(O)c5c(O)c6c(cc45)OC(C)CC6=O)c(O)cc(O)c3c2O)O1 (stereo not given)	.	.	.	78.4*	.
CCCCN(C)c1nc(-c2ccco2)c2c(c1C#N)CC(C)(C)OC2	7.8	5.6	21.4*	-10.2	-4.0
C[C@@H]1CCN(C2CC2)S(=O)(=O)c2ccc(N3CC[C@H](O)C3)cc2O1	2.3	1.2	-4.5	.	.
O=C(Nc1c(F)c(F)c(F)c(F)c1F)OC[C@@H]1CSCCS(=O)(=O)N1	-3.1	-1.1	-2.4	.	-2.5
COc1ccc(NC(=O)N(C)C[C@H]2Oc3ccc(NC(=O)Nc4c(C)noc4C)cc3C(=O)N([C@H](C)CO)C[C@H]2C)cc1	17.1*	3.6	1.3	3.2	3.9
COCCN=C1NN=C(c2ccc(NC(C)=O)cc2)CS1	-7.4	5.0	21.7*	7.9	1.0
